Only some compounds are listed: those with a hit (about 2.3% of all), similar ones and a draw of the others.
TRPC6 inhibitor – mouse TRPC6 channel inhibition; HEK293-TRPC6, membrane potential dye, ACh-evoked depolarization; active compounds read low; B-score at 10 µM; AID 2553; 1.1% of 310,000 active;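 active = B-score under library mean minus 3 SD, initial fluorescence not abnormally high, positive integrated signal ratio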;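 note: B-score derived from integrated fluorescence ratio over the kinetic read; more negative B-score means stronger inhibition of depolarization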
Target sequence (Q61143 whole entry, looked up): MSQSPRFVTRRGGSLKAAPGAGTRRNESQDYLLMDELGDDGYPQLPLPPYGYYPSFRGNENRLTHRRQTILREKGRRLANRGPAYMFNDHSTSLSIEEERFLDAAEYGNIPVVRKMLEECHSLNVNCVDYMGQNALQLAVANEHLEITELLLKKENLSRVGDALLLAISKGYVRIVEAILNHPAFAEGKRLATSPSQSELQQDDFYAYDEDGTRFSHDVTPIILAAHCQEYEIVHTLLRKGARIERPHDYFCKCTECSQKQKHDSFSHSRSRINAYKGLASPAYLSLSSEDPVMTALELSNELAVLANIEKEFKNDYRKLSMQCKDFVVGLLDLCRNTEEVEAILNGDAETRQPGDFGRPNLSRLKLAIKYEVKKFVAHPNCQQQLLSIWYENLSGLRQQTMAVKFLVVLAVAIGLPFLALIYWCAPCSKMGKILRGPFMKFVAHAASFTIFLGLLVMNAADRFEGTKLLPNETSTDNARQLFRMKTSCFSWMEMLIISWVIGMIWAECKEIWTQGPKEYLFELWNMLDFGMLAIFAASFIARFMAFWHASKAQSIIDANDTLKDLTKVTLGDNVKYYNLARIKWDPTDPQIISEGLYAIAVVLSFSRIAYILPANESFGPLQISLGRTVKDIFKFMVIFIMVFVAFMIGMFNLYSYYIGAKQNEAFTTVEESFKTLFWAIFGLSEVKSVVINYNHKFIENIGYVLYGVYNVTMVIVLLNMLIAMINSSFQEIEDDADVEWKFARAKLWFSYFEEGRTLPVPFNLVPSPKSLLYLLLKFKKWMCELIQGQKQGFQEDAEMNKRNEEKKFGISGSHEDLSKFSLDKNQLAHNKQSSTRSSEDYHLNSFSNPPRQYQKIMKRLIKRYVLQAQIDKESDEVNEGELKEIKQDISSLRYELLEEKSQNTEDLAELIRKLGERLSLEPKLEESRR
TRPC4 inh – inhibitors of mouse TRPC4 channel; 0.39% of 300,000 active; HEK293 TRPC4beta/mu-opioid, DAMGO-evoked Fluo4 calcium flux; active compounds read low; Q9QUQ5; B-score at 10 µM;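 active = B-score over 3 SD under the library average, no early fluorescence shift, positive overall ratio signal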
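test system = HEK293 cells with stable TRPC4beta plus mu-opioid receptor expression | detection = Fluo4 Ca2+ flux fluorescence | read-out = integrated fluorescence ratio relative to baseline, converted to per-well B score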
TRPC6 act – mouse TRPC6 channel activation; Q61143; HEK293-TRPC6 membrane potential dye fluorescence; active compounds read high; B-score at 10 µM; 0.13% of 310,000 active; AID 2550;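 active = B-score of the integrated fluorescence ratio above library mean plus 3 SD, and starting fluorescence ratio within library mean plus 5 SD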;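 note: higher score means more depolarization so channel activation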
TRPC4 act – activators of mouse TRPC4 channel | B-score at 10 µM | Q9QUQ5 | HEK293 TRPC4beta/mu-opioid, Fluo4 calcium fluorescence; active compounds read high | AID 2237 | 0.49% of 310,000 active;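 active = B-score above 5 SD of library B-scores, and initial fluorescence ratio not above library mean plus 5 SD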;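 note: positive B-score marks a calcium rise read as TRPC4 activation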
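Material: HEK293 stable line with TRPC4beta plus mu-opioid receptor; technique: Fluo4 calcium-sensitive dye fluorescence, kinetic, 1 Hz baseline; timing: Fluo4 dye loading 45 min at room temperature, 110 s recording; controls: assay buffer as low control, maximal DAMGO as high control; read-out: integrated baseline-normalised fluorescence ratio, converted to per-well B score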
TRPC4 PAM – allosteric potentiators of mouse TRPC4 channel; HEK293 TRPC4beta/mu-opioid, DAMGO EC20, Fluo-4 Ca2+ flux; active compounds read high; B-score at 10 µM; 0.42% of 310,000 active;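 active = B-score of calcium response area above 5 SD of library B-scores, with initial fluorescence ratio within 5 SD of library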;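 note: B-score of integrated fluorescence ratio over time as area under calcium response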
TRPC4 sel inh 2 – second check of whether TRPC6 inhibitors also affect mouse TRPC4 | shares compounds with TRPC6 inhibitor | HEK293 TRPC4/MOR, membrane potential dye fluorescence; channel activated by saturating DAMGO dose | inhibition, % at 10 µM | 42% of 920 active;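 active = compounds whose fluorescence signal differed from control wells by over 3 SD, either direction, in both duplicate plates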
TRPC4 spec – tests whether TRPC6 inhibitors also affect mouse TRPC4. shares compounds with TRPC6 inhibitor. 61% of 920 active. AID 2777. activity change, negative = inhibition, % at 10 µM. HEK293 TRPC4/mu-opioid, membrane potential fluorescence;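 active = rise or fall in signal beyond 3 SD of buffer-only wells in both replicate plates, either sign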;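 note: integrated kinetic ratio of fluorescence range over baseline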
HEK293 MPD ctr 2-1 – second check of TRPC6 inhibitor effects in parental HEK293 cells | parental HEK293 membrane potential dye fluorescence; maximal acetylcholine challenge after compound addition | signal change vs control, % at 10 µM | shares compounds with TRPC6 inhibitor | 31% of 920 active;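 active = membrane potential signal moving either way by over 3 SD of the maximum-effect control, in both duplicate plates, meaning non-specific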
HEK293 MPD ctr-1 – parental HEK293 nonspecific activity of TRPC6 inhibitors | AID 2780 | 60% of 920 active | membrane potential signal change, % at 10 µM | parental HEK293 membrane potential dye fluorescence | shares compounds with TRPC6 inhibitor;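 active = membrane potential signal shifting up or down by more than 3 SD of buffer-only wells, on both duplicate plates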
HEK293 MPD ctr-2 – parental HEK293 nonspecific activity of TRPC6 modulators; membrane potential dye fluorescence; shares compounds with TRPC6 inhibitor; membrane potential signal change, % at 10 µM; 51% of 2,400 active;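 active = membrane potential signal moves up or down beyond 5 SD from buffer-only wells, on both duplicate plates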
HEK293 MPD ctr 2-2 – second counter-screen for TRPC6 modulators: effect in parental HEK293 cells | shares compounds with TRPC6 inhibitor | membrane potential dye fluorescence; after compound, maximal acetylcholine stimulation | inhibition, % at 10 µM | 14% of 2,400 active;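 active = membrane potential signal drops by more than 5 SD from the mean control signal, in both duplicate plates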;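 note: plate controls were acetylcholine ECmax control wells for no effect and buffer only wells for full effect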
TRPC4 ctr mod – mouse TRPC4 off-target activity of TRPC6 modulators; shares compounds with TRPC6 inhibitor; HEK293 TRPC4/mu-opioid, membrane potential fluorescence; percent change from control (negative = decrease, positive = increase), % at 10 µM; 69% of 2,400 active;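 active = membrane potential signal moved up or down beyond 5 SD of buffer control wells, in both duplicate plates, actives on both sides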;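 note: plate controls were assay buffer wells for no effect and DAMGO maximal-effect wells for full effect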
TRPC4 ctr inh 2 – mouse TRPC4 off-target activity of TRPC6 modulators, second screen; 55% of 2,400 active; inhibition, % at 10 µM; HEK293 TRPC4/mu-opioid, membrane potential dye fluorescence; stimulated with maximal-effect DAMGO; shares compounds with TRPC6 inhibitor;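 active = drop in membrane potential signal beyond 5 SD of the control wells in both duplicate plates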;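 note: TRPC4 counter screen for TRPC6 hits run under conditions tuned for TRPC6 not TRPC4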
TRPC6 inh conf – mouse TRPC6 inhibitor confirmation | shares compounds with TRPC6 inhibitor | HEK293-TRPC6, membrane potential dye, ACh-evoked depolarization | inhibition, % at 10 µM | 43% of 3,300 active | AID 488960;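 active = fluorescence ratio falls more than 5 SD below the full-stimulation control mean, in both duplicate runs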;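 note: integrated fluorescence ratio of peak minus minimum over baseline after agonist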
TRPC6 act conf – confirmation of mouse TRPC6 activators | HEK293-TRPC6 membrane potential dye fluorescence, FDSS | shares compounds with TRPC6 inhibitor | 11% of 2,800 active | activation, % at 10 µM | AID 488961;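 active = ratio signal rise beyond 5 SD above unstimulated control wells' mean, seen in both duplicate runs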;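 note: plate controls were buffer EC0 wells for no effect and acetylcholine ECmax response for full effect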
* = called active by the depositor; i = inactive; . = no result given; + = active, no number.

SMILES	TRPC6 inhibitor	TRPC4 inh	TRPC6 act	TRPC4 act	TRPC4 PAM	HEK293 MPD ctr-2	HEK293 MPD ctr 2-2	TRPC4 ctr mod	TRPC4 ctr inh 2	TRPC6 inh conf	TRPC6 act conf	others
CC(=O)NCCOc1cccc2ccccc12	i	i	i	i	i	.	.	.	.	.	.
CC(=O)C(Cc1cccc(F)c1)(Cc1cccc(F)c1)C(C)=O	-6*	i	i	i	i	114%*	i	34%*	i	i	.
N=c1c2c(ncn1Cc1ccco1)Oc1c(ccc3ccccc13)C2c1ccccc1 (stereo unspecified)	i	i	i	i	i	.	.	.	.	.	.
C[N+](C)(C)C/C=C1/COCO1	-6.7*	i	i	i	i	.	.	.	.	i	.	TRPC4 sel inh 2=i;TRPC4 spec=0.5%*;HEK293 MPD ctr 2-1=i;HEK293 MPD ctr-1=0.3%*
Clc1ccc(Cl)c(OCCCCN2CCNCC2)c1	-8.7*	i	i	i	24*	.	.	.	.	i	i	TRPC4 sel inh 2=57%*;TRPC4 spec=-0.3%*;HEK293 MPD ctr 2-1=i;HEK293 MPD ctr-1=3.5%*
COc1ccc(-c2n[nH]c(C)c2-c2cc(OC)ccc2O)cc1	-6*	i	i	i	i	i	i	i	i	i	i
CCOC(=O)c1c(C)n(C)c2ccc(O)c(CN(C)C)c12	-8.7*	i	i	i	i	-242%*	i	-41%*	59%*	62%*	i
COc1ccccc1CNC(=O)C1CCN(Cc2nc(-c3cccc(Cl)c3)oc2C)CC1	-9.5*	i	i	i	i	115%*	i	15%*	97%*	i	.
COc1ccccc1CCNC(C)CCc1ccc(O)cc1 (stereo unspecified)	i	i	i	i	i	.	.	.	.	.	.
N#Cc1c(NC(=O)c2cccc(S(=O)(=O)Nc3ccc(C(=O)O)cc3)c2)sc2c1CCCC2	i	i	i	i	i	.	.	.	.	.	.
CCN(CC)CCNc1ccnc2cc(Cl)ccc12	-12*	i	i	i	i	-333%*	70%*	-50%*	71%*	73%*	i
Cc1ccc(NC(=O)COc2ccccc2CNC(C)(C)CC(C)(C)C)cc1	i	i	14*	i	i	296%*	i	71%*	i	i	176%*
CCN1CC(C)C(O)(c2ccccc2)CC1C (stereo unspecified)	-7.2*	i	i	i	i	.	.	.	.	i	i	TRPC4 sel inh 2=i;TRPC4 spec=i;HEK293 MPD ctr 2-1=i;HEK293 MPD ctr-1=i
CC(=O)Nc1ccc(NC(=O)C2CCCN(S(=O)(=O)c3ccc(-n4cnnn4)cc3)C2)cc1 (stereo unspecified)	-6.6*	i	i	i	i	.	.	.	.	i	i	TRPC4 sel inh 2=i;TRPC4 spec=i;HEK293 MPD ctr 2-1=i;HEK293 MPD ctr-1=i
Cc1nc2c(C(=O)N3CCCCC3)cnn2c(C)c1Cc1ccccc1F	-11*	i	22*	i	i	147%*	i	28%*	30%*	114%*	178%*
COc1ccc(C2=NCCc3cc(OC)c(OC)cc32)cc1	i	i	i	i	i	.	.	.	.	.	.
COc1ccc2[nH]c3c(C)c4ccncc4c(C)c3c2c1	-6.2*	i	i	i	i	-159%*	i	-43%*	33%*	i	i
COC(=O)c1[nH]c2ccccc2c1NC(=O)CN1CC(C)OC(C)C1 (stereo unspecified)	i	i	i	i	i	.	.	.	.	.	.
CN1CCN(c2nc(-c3ccccn3)nc3ccccc23)CC1	-16*	i	i	i	i	-428%*	82%*	-70%*	72%*	74%*	i
CCOc1ccccc1N=NC1C(=O)N(C(N)=S)N=C1C (stereo unspecified)	i	i	i	i	i	.	.	.	.	.	.
O=C(CSc1nc(O)c(Cc2ccccc2)c(=O)[nH]1)Nc1nnc(SCc2ccccc2)s1	i	i	20*	i	i	308%*	i	58%*	i	i	142%*
Cc1ccc(NC(=O)c2cc([N+](=O)[O-])ccc2NCc2cccnc2)cc1	-6.7*	i	i	i	i	.	.	.	.	i	i	TRPC4 sel inh 2=i;TRPC4 spec=i;HEK293 MPD ctr 2-1=i;HEK293 MPD ctr-1=-145%*
Cc1ccc(-c2nn(-c3cccc(F)c3)cc2CN2CCN(c3ccccn3)CC2)o1	i	i	i	i	i	.	.	.	.	.	.
Oc1[nH]c2ccccc2c1N=NC(=S)NCC1CCCO1 (stereo unspecified)	i	i	i	i	i	.	.	.	.	.	.
COc1cc(C(=O)Nc2ccc(NC(=O)c3cccc(Cl)c3)nc2)cc(OC)c1OC	-5.4*	i	i	i	i	i	i	i	i	i	i
CC1CCCN(CCCNC(=O)c2coc3nc4ccccc4nc23)C1 (stereo unspecified)	i	i	i	i	i	.	.	.	.	.	.
CN1C(=O)NC(c2ccccc2)C2=C1CN(c1ccc3ccccc3c1)C2=O (stereo unspecified)	i	i	i	i	i	.	.	.	.	.	.

From PubChem
